# Shown are actives, neighbours in structure and some others; about 4.3% of the full set was active somewhere.
# CAL PDZ FP-1 – untagged CAL PDZ binding inhibitors, primary screen, biochemical, fluorescence polarization, HTS. Golgi-associated PDZ and coiled-coil motif-containing protein (Homo sapiens), Q9HD26. purified CAL PDZ, TMR-peptide fluorescence polarization, 1 h. inhibition, % at 24.9 µM. actives 0.92% (n = 300,000). AID 602252, 2012;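 active = mean inhibition of at least 30% with at least half of replicates also reaching 30%; inconclusive = no clear call, values can overlap the other calls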
# ALR H2O2 inh – inhibitors of human ALR sulfhydryl oxidase, primary screen, biochemical, H2O2 detection, HRP-luminol luminescence, single point. FAD-linked sulfhydryl oxidase ALR (Homo sapiens), P55789. purified ALR, DTT oxidation. inhibition, % (no concentration beside the values). actives 3.8% (n = 290,000);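 active = mean replicate inhibition above about 79%, with every replicate also reaching it, limit read from the data; inconclusive = only one of the two criteria met; inactive = mean below limit and not every replicate reaching it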
# Target sequence (P55789 whole entry, looked up): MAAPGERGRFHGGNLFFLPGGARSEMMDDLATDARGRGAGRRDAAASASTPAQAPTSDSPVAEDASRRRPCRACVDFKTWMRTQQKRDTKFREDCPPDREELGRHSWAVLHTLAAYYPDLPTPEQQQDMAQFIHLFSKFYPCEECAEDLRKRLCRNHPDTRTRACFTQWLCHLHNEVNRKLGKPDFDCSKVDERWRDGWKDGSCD
# CAL PDZ FP-2 – CAL PDZ peptide-binding inhibitors, primary screen, biochemical, fluorescence polarization, Cer-tagged CAL PDZ, HTS | Golgi-associated PDZ and coiled-coil motif-containing protein (Homo sapiens), Q9HD26 | purified CAL PDZ, TMR-peptide fluorescence polarization, 1 h | inhibition, % at 20 µM | actives 0.02% (n = 330,000) | AID 504414, 2011;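 active = highest replicate inhibition of at least 40%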
#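 Test system: purified CerCALP PDZ construct; Compound dosing: one concentration, 20 µM compound; Also added: TMR-labelled reporter peptide T*-PRC34 bound in PDZ groove; Read-out: inhibition from polarization loss; Controls: unlabelled peptide and DMSO controls; Signal: FP readout, S and P plane fluorescence; Incubation: 1 h at RT.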
# Dyrk1A ADPGlo – rat Dyrk1A kinase inhibitors, primary screen, biochemical, single point, plate reader; AID 504441, 2011; actives 0.43% (n = 310,000); inhibition, % at 12.5 µM; ADP-Glo luminescence, NFATc1 peptide; Dual specificity tyrosine-phosphorylation-regulated kinase 1A (Rattus norvegicus), Q63470; in the data active = inhibition above about 50%
# Rtt109 Vps75 – inhibitors of C. albicans Rtt109/Vps75 HAT, primary screen, biochemical, ThioGlo CoA-SH fluorescence, plate reader; AID 540336, 2011; purified Rtt109/Vps75, 4 h; inhibition, % at 34.9 µM; actives 0.16% (n = 330,000);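 active = inhibition of at least 50% in every replicate; inconclusive = best replicate reaches 50% inhibition but some replicates fall short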
# Target sequence (Q5AAJ8 whole entry, looked up): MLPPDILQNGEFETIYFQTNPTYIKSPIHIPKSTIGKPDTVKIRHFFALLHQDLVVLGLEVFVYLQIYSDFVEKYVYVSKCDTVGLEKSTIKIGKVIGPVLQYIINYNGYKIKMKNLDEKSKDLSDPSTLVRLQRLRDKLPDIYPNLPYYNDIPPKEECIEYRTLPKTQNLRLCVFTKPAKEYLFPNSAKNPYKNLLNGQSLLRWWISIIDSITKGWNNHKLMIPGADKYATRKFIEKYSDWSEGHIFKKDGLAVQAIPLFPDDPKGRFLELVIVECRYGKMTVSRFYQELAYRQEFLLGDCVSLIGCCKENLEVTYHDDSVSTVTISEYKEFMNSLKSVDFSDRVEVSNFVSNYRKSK
# A number is an active result; 0 = inactive; ? = inconclusive; - = no result given; + = active, no number.
SMILES,CAL PDZ FP-1,ALR H2O2 inh,CAL PDZ FP-2,Dyrk1A ADPGlo,Rtt109 Vps75
CCNc1nc(NCC)nc(N/N=C/c2ccc(N(C)C)cc2)n1,0,98.9,0,0,0
CCc1ccc(C(C)NC(=O)c2ncn[nH]2)cc1 (stereo not drawn),0,0,0,0,0
CCOC(=O)c1ccccc1-c1csc(N)n1,0,0,0,0,0
COC(=O)c1ccccc1N=Nc1c(N)n[nH]c1N,0,91,0,-,0
N#C/C(=C\c1ccc(O)c(O)c1)C(=O)N1CCCC1,-,99.6,0,0,0
Cc1cccc(OCC(=O)Nc2nc3ccc([N+](=O)[O-])cc3s2)c1C,0,0,0,0,0
O=C(NNc1c2ccccc2nc2ccccc12)C(O)c1ccccc1 (stereo not drawn),0,99,0,0,0
Cn1c(SCC(=O)c2ccccc2)nnc1-c1cnccn1,0,97.0,0,0,0
CC(C)c1ccc(NC(=O)CSc2nc(=O)n(CCCN3CCOCC3)c3c2CCCC3)cc1,0,99,0,0,0
O=C(Cc1csc(NC(=O)c2ccc(F)cc2)n1)NO,0,0,0,0,0
O=C(CNC(=O)c1ccco1)OCc1cccc(Cl)c1,0,0,0,0,0
CCOC(=O)c1[nH]ncc1CN1CCN(Cc2ccccc2)C(CCO)C1 (stereo not drawn),30.4,0,0,0,0
CN1C(=S)SC(/[N+]([O-])=C/c2cccnc2)C1(C)C (stereo not drawn),31,0,-,0,0
COc1ccccc1C(O)(C(=O)NNc1cccc(C)c1)c1ccccc1OC,0,95,0,0,0
CN(Cc1ccccc1)C(=O)CN1C(=O)NC(C)(c2ccc(Cl)cc2)C1=O (stereo not drawn),0,0,0,0,0
CCN(CC)c1ccc(NC(=O)c2c(OC)cccc2OC)c(C)c1,0,99,0,0,0
O=C(c1cc(COc2cccc(C(F)(F)F)c2)on1)N1C[C@@H]2CCC[C@H]1C2,0,0,0,0,0
COCCOC(=O)CSc1ncccc1-c1nc2cc(C)c(C)cc2[nH]1,0,98.4,0,0,0
Cc1c(Cl)ccc2c(C(O)CBr)cc(-c3ccccc3)nc12 (stereo not drawn),0,-,0,0,-
CCCCn1c(CCC(=O)O)ccc1-c1cccs1,0,93,0,0,0
Clc1ccc(-c2nc3cnccn3c2Nc2ccc3c(c2)OCO3)cc1,0,97.6,0,0,0
O=C(O)c1cc(N=Nc2c(O)ccc3ccccc23)cc(C(=O)O)c1,0,-,0,0,-
COc1ccc(N2CCC(CNC(=O)Nc3cccc(OC)c3)C2)cc1 (stereo not drawn),0,82,-,0,0
CCNC(=O)C12CCC(C)(c3nc4cc(C)c(C)cc4nc31)C2(C)C (stereo not drawn),0,0,0,0,0
CCN(c1ccccc1)S(=O)(=O)c1cccc(C(=O)NCC(c2ccc(F)cc2)N2CCOCC2)c1 (stereo not drawn),-,-,0,-,0
SMILES,CAL PDZ FP-1,ALR H2O2 inh,CAL PDZ FP-2,Dyrk1A ADPGlo,Rtt109 Vps75
CN(CC(=O)Nc1ccc(Cl)c(C(F)(F)F)c1)C(=O)c1ccc(OCC2CCCO2)cc1 (stereo not drawn),0,0,0,0,-
C=CCn1c(CCC(O)COCCCCC)n[nH]c1=S (stereo not drawn),0,96.0,0,-,0
Cc1c(C(=O)N2CCCCC2)c(S(=O)(=O)NCc2ccc(Cl)cc2)c(C)n1C,77.1,0,0,0,0
CNc1nnc(SCC(=O)c2cc(C)n(C3CC3)c2C)s1,-,91.6,0,0,0
N=C1SCC(=O)N1c1ncc(Cc2cccc(Cl)c2)s1,0,-,0,0,0
CCc1ccccc1N/N=C(/C)c1c(O)cc(C)oc1=O,0,98,0,0,0
O=C(COc1ccc(Cl)cc1Cl)NN1C(=O)C2C3C=CC(C3)C2C1=O (stereo not drawn),0,0,0,0,0
N#Cc1cnn2ccc(-c3cc(N4CCOCC4)ccc3[N+](=O)[O-])nc12,0,0,0,0,0
C#CCOCCOCCOCCNc1nc(N2CCN(C(=O)C([C@@H](C)O)n3cc([C@@H](N)CCCCN)nn3)CC2)nc(N2CCN(C(=O)[C@H](CCCCN)n3cc([C@@H](N)CC(N)=O)nn3)CC2)n1 (stereo partly drawn),0,0,0,0,91
CCC(C)Sc1nnc(Cc2cc(=O)[nH]c(=O)[nH]2)n1-c1ccc(F)cc1 (stereo not drawn),-,97.8,0,0,0
CN(C)/C=C(\c1cnc(Cl)s1)S(=O)(=O)c1ccccc1,-,-,0,0,0
Cc1ccc2c(CC(=O)Nc3sccc3C(N)=O)coc2c1,0,85,0,0,0
O=C(CC1C(=O)NCCN1Cc1c(F)cccc1Cl)NCCCOc1cccnc1 (stereo not drawn),0,0,0,0,0
Cc1oc2c(CN3CCCC3)c(O)ccc2c(=O)c1-c1ccc(Br)cc1,0,0,0,0,0
CCC(=O)NCc1csc(-c2cccs2)n1,0,94.2,0,-,0
O=[N+]([O-])/C=C\c1ccc(N2CCCC2)c(F)c1,0,-,0,0,0
CC1CC(C)CN(C(=O)CSCC(=O)Nc2nc(-c3cccs3)cs2)C1 (stereo not drawn),-,98.6,0,0,0
COc1cc(NS(=O)(=O)c2ccc(NC(=O)COc3ccccc3C)cc2)nc(OC)n1,0,98.8,0,0,0
COc1ccc(C(=O)NCCOc2ccccc2)cc1S(=O)(=O)N1CCOCC1,-,0,0,0,0
Cc1noc(C)c1S(=O)(=O)N(CC(=O)NCc1ccc2c(c1)OCO2)c1ccc(C(C)C)cc1,0,95,0,0,0
O=C(CSc1nnc(-c2ccc(O)cc2)n1Cc1ccco1)c1cccs1,0,99.4,0,0,0
c1cncc(Nc2nc(-c3cccs3)cs2)c1,0,95.9,0,0,0
O=C(CCl)N1CCN(S(=O)(=O)c2ccc3c(c2)CCC3)CC1,0,-,0,-,0
Cc1c(Cl)cccc1NC(=O)CSc1nc(=O)n(CCCN2CCOCC2)c2c1CCC2,-,94,0,-,0
CN(C)c1cc(-c2ccc([N+](=O)[O-])cc2)oc(=O)c1Cl,0,0,0,-,0
SMILES,CAL PDZ FP-1,ALR H2O2 inh,CAL PDZ FP-2,Dyrk1A ADPGlo,Rtt109 Vps75
COc1ccc(NC(=O)CN2CCN(c3ccccc3)CC2)cc1,0,0,0,0,0
CCOC(=O)NN1C(=O)c2ccccc2NC1c1cccs1 (stereo not drawn),0,0,0,0,0
COc1cc(-c2noc(C)c2C(=O)N[C@@H](CO)Cc2ccccc2)cc(OC)c1OC,0,-,0,-,0
Cc1cccc(C)c1NC(=O)CN,0,0,0,0,0
O=[N+]([O-])c1ccc(S(=O)(=O)NN=Cc2ccc(Cl)c(Cl)c2)cc1,0,-,0,0,0
O=C(NC1CCN(Cc2ccccc2)C1)c1cc(S(=O)(=O)N2CCOCC2)ccc1Cl (stereo not drawn),59,0,0,0,0
